Source: article PMC11718131 (Communications Biology, 2025)
Peptide text beside a SMILES is read from it. * marks the point of attachment. Cbz = O=C(OCc1ccccc1)*

How the values were obtained:
[1] = cited from earlier work
wildtype (WT) CA2 = conditions: in words; cited from earlier work
[2] = test system: proteasome; GFP-CA2-DRD fusion in Jurkat cells; test: Proteasome inhibition assay; format: cell-based, human; conditions: 10 µM MG132, 4 h without ACZ after 24 h ACZ; versus vehicle
Method in brief: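 Cells then washed with fresh media and split in two: one arm […] 10 µM MG132 for 4 h. GFP expression read by flow cytometry.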

[3] = Huntington's disease; cited from earlier work

In the case of `CC(=O)Nc1nnc(S(N)(=O)=O)s1` [ACZ, acetazolamide], the “total in vivo exposure levels” value ([1]; FDA-approved and clinically used doses) is given as ~ 100 µM, the “total concentrations in plasma and other tissues” value ([1]; approved doses, in words) is given as “micromolar range” and the “affinity to CA2” value (wildtype (WT) CA2) is given as “low nanomolar affinity”.

With `CC(C)C[C@@H](C=O)NC(=O)[C@H](CC(C)C)NC(=O)[C@H](CC(C)C)NC(=O)OCc1ccccc1` [MG132] (Cbz-Leu-Leu-Leu-aldehyde) the “decrease in GFP levels after ACZ withdrawal” value [2] was “smaller decrease in GFP levels”.

For `CC1(C)CC(Oc2ccc(-c3ccc(-c4cn[nH]c4)cc3O)nn2)CC(C)(C)N1` [branaplam], the “clinical trial outcome” value [3] is listed as “halted because of drug-related side effects”.
